From ChEMBL document CHEMBL2163342, “[18F](R)-5-chloro-1-(1-cyclopropyl-2-methoxyethyl)-3-(4-(2-fluoroethoxy)-2,5-dimethyl phenylamino)pyrazin-2(1H)-one: introduction of N3-phenylpyrazinones as potential CRF-R1 PET imaging agents” (Bioorg Med Chem Lett, 2012) come the findings set out here.

The target of data set [1] is T1, Corticotropin-releasing factor receptor 1 (Rattus norvegicus, UniProt P35353).
T1 sequence (P35353 whole entry): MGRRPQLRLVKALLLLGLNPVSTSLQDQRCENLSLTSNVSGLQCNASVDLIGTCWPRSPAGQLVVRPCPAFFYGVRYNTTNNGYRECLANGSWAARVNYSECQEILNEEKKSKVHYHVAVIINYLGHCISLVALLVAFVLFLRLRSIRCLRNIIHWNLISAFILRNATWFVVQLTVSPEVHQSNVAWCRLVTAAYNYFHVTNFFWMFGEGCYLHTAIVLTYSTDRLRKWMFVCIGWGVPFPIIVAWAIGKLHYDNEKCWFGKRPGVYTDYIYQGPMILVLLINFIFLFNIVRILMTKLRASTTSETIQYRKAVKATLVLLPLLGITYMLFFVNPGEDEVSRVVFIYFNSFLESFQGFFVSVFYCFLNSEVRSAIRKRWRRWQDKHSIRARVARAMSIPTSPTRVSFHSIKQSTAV
Briefly: Displacement of [125I]-o-CRF from CRFR1 in rat frontal cortex after 2 hrs by gamma counter. The format is tissue-based. The method in brief:
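Rat frontal cortex homogenate (25 µg/well), prepared in 50 mM HEPES pH 7.0, 10 mM MgCl2, 2 mM EGTA, protease inhibitors, 0.005% Triton X-100, bacitracin, 0.1% ovalbumin. Incubated with 150 pM [125I]-o-CRF and compounds for 2 h at 21 °C. Separated by rapid filtration on PEI-pretreated glass fiber filters, washed with ice-cold PBS/0.01% Triton X-100. Specific binding inhibition gives Ki.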

Data set [2] in a line: Octanol-phosphate buffer partition coefficient, log D of the compound at pH 7.4 by shake flask method. The format is physicochemical. In a few lines: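 Shake-flask method. Octanol and 25 mM phosphate buffer (pH ~7.4) mixed and allowed to saturate overnight. Compound (1.0 mg in 1 mL octanol) added to 50 mL octanol-saturated buffer, shaken intensely 30–40 min, then layers left to separate. Each layer analysed twice by HPLC.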

Data set [3] in a line: Unbound fraction in rat plasma after 3 hrs by equilibrium dialysis method. The format is ADME, cell-free. The method in brief: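 Equilibrium dialysis of rat plasma spiked with compound against isotonic phosphate buffer, 3 h at 37 °C. Buffer and plasma concentrations measured by LC/MS/MS. Unbound fraction taken as the buffer/plasma concentration ratio.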
Data set [4] relates to Liver microsomes. Briefly: Drug metabolism in rat liver microsomes assessed as compound depletion per mg of protein at 3 uM. The format is ADME, Microsome. The method in brief:
(§1)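 Liver microsomes (1 mg/ml protein) incubated with 3 µM compound and 1.3 mM NADPH at 37 °C in 100 mM sodium phosphate buffer, pH 7.4. Final solvent 0.015% DMSO, 0.985% acetonitrile. Stopped at 0 and 10 min, compound measured by LC/MS/MS. Reported as depletion rate, pmol/min/mg protein.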

For data set [5], the system named is Liver microsomes. Nature of the data set: Drug metabolism in human liver microsomes assessed as compound depletion per mg of protein at 3 uM. The format is ADME, Microsome. The method in brief: as §1
A further data set deals with Spleen. Briefly: Drug uptake in rat spleen measured at 15 and 60 mins. The format is ADME, tissue-based. Conditions: in vivo, 1 h; call rule not given here. In a few lines:
(§2)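 Whole-body biodistribution of the [18F]-labelled radioligand in rats, formulated in 10% EtOH/saline. Tissues sampled at 15 and 60 min post-dose. Activity expressed as average % injected dose per gram.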

Another data set concerns Liver. Briefly: Drug uptake in rat liver measured at 15 and 60 mins. The format is ADME, tissue-based. Conditions: in vivo, 1 h. The method in brief:
as §2

For data set [6], the system named is Brain. Briefly: Drug uptake in rat brain after 10 to 30 mins by microPET analysis. The format is ADME, tissue-based. Conditions: in vivo. In a few lines:
(§3)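 In vivo microPET imaging of rat head and neck after dosing with the [18F] radioligand. Brain uptake followed from the first 10 min through 30 min on sagittal images. Skull bone uptake checked for defluorination.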

The subject of a further data set is Muscle tissue. Briefly: Drug uptake in rat muscle measured at 15 and 60 mins. The format is ADME, tissue-based. To be noted: in vivo, 1 h. In a few lines: as §2
A further data set has as its system Lung. Briefly: Drug uptake in rat lung measured at 15 and 60 mins. To be noted: in vivo, 1 h. The format is ADME, tissue-based. The method in brief:
as §2

The test system of the next data set is Intestine. Nature of the data set: Drug uptake in rat small intestine measured at 15 and 60 mins. The format is ADME, tissue-based. Conditions: in vivo, 1 h. In a few lines: as §2
The next data set deals with Blood. Briefly: Drug uptake in rat blood measured at 15 and 60 mins. The format is ADME, tissue-based. Conditions: 1 h. The method in brief: as §2
Data set [7] concerns Brain. Briefly: Drug uptake in rat brain measured at 15 and 60 mins. The format is ADME, tissue-based. Conditions: in vivo, 1 h. The method in brief: as §2
In data set [8] the test system is Brain. Briefly: Drug uptake in rat brain up to 10 mins by microPET analysis. The format is ADME, tissue-based. Conditions: in vivo. In a few lines:
as §3

The nature of data set [9]: Drug uptake in rat tibia measured at 15 and 60 mins. The format is ADME, tissue-based. Conditions: in vivo, 1 h. The method in brief:
as §2

The subject of another data set is Kidney. Briefly: Drug uptake in rat kidney measured at 15 and 60 mins. The format is ADME, tissue-based. To be noted: in vivo, 1 h. In a few lines: as §2
The next data set concerns Heart. Nature of the data set: Drug uptake in rat heart measured at 15 and 60 mins. The format is ADME, tissue-based. To be noted: in vivo, 1 h. The method in brief:
as §2

Data set [10] deals with T2, Corticotropin-releasing factor receptor 1 (Homo sapiens, UniProt P34998).
T2 sequence (P34998 whole entry): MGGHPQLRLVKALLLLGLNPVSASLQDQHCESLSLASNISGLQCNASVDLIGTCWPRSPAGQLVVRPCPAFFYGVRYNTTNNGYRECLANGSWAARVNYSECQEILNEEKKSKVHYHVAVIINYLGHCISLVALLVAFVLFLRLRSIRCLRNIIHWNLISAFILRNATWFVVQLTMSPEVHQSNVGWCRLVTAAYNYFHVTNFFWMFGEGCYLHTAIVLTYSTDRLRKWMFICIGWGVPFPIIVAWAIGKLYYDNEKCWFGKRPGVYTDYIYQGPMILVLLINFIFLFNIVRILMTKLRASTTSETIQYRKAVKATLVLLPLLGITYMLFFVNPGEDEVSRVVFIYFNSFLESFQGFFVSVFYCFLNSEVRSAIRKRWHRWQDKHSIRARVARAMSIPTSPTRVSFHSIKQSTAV
Nature of the data set: Binding affinity to CRFR1 by autoradiography. The method in brief:
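In vitro autoradiography on fresh 20 µm sagittal brain sections from adult male Sprague–Dawley rats. Sections preincubated 10 min in 50 mM HEPES, 10 mM MgCl2, EGTA, pH 7.4, then incubated with 1.3 nM [18F] radioligand at 22–24 °C for 40 min. Washed 2 min in ice-cold PBS, pH 7.4.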

Data set [11] can be described thus: Metabolic stability in baboon plasma assessed as compound remaining after 9 and 13 mins. The format is ADME, cell-free. To be noted: papio anubis, read-out: Stability.
The target of data set [12] is T3, Corticotropin-releasing factor receptor 1 (Rattus norvegicus) (UniProt P35353).
T3 sequence (whole entry): T1 sequence (P35353 whole entry)
Briefly: Binding affinity to CRFR1 in Sprague-Dawley rat neocortex at 1.3 nM after 40 mins by autoradiography. Conditions: tested as the 18F-labelled form. The method in brief: (§4)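 Fresh 20 µm-thick sagittal brain sections from adult male Sprague–Dawley rats. Sections were preincubated 10 min in 50 mM HEPES, 10 mM MgCl₂, […], pH 7.4, then incubated 40 min at 22–24 °C with 1.3 nM [¹⁸F]-radioligand (1.3 mCi/mL) in the same buffer. Slides were washed 2 min in ice-cold PBS (pH 7.4) and imaged by in vitro autoradiography.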

Data set [13] addresses T3, Corticotropin-releasing factor receptor 1 (Rattus norvegicus). Nature of the data set: Binding affinity to CRFR1 in Sprague-Dawley rat cerebellum at 1.3 nM after 40 mins by autoradiography. Conditions: tested as the 18F-labelled form. In a few lines:
as §4

In data set [1], `COC[C@@H](C1CC1)n1cc(Cl)nc(Nc2cc(C)c(OCF)cc2C)c1=O` registered an IC50 of 4.1 nM. For the same compound, the logD in data set [2] was found to be 3.1.
Compound `COCC(COC)n1cc(Br)nc(Nc2c(C)cc(OC)cc2C)c1=O` showed a fraction unbound at 3 h in data set [3] of 0.03. Besides, the half-inhibitory concentration (IC50) in data set [1] was 7.8 nM. In [2], this compound came in with a log distribution coefficient (logD) of 2.8.
`COC[C@@H](C)n1cc(Cl)nc(Nc2cc(C)c(OC)cc2C)c1=O` had an IC50 in data set [1] of 0.88 nM. In addition, the Drug metabolism with Liver microsomes [4] was 0.19 pmol/min; in the data set on Liver microsomes [5], 0.06 pmol/min. In [2], the pH-dependent lipophilicity (logD) was determined as 3.4.
Compound `COCC(COC)n1cc(Cl)nc(Nc2c(Cl)cc(OCF)cc2Cl)c1=O` returned an IC50 in data set [1] of 5.4 nM. This compound also had a log distribution coefficient (logD) in [2] of 3.1.
The compound `COCC(COC)n1cc(Cl)nc(Nc2c(Cl)cc(OC)cc2Cl)c1=O` returned an IC50 in [1] of 5 nM. Further, the values for the Drug metabolism in the data set with Liver microsomes [4] and with Liver microsomes [5] were 0.17 pmol/min and 0.03 pmol/min, respectively. Besides, the logD in data set [2] stood at 3.4.
On the same counts, the results for `COCC(COC)n1cc(Br)nc(Nc2cc(C)c(OC)cc2C)c1=O` are 0.68 nM, 0.14 pmol/min, 0.07 pmol/min and 3.8.
As to `COC[C@@H](C1CC1)n1cc(Cl)nc(Nc2cc(C)c(OCC[18F])cc2C)c1=O`, the Drug uptake entry is on record as “Active” in the data set with Spleen; “Active” in the data set on Liver; “Not Active” in the data set on Brain [6]; “Active” with Muscle tissue; “Active” with Lung; “Active” with Intestine. Also, the Drug uptake entry (in the data set with Blood; in the data set on Brain [7]; in the data set on Brain [8]; in data set [9]; in the data set with Kidney; in the data set with Heart) was “Active” each time.
As for `COC[C@@H](C1CC1)n1cc(Cl)nc(Nc2cc(C)c(OC)cc2C)c1=O`, the Drug metabolism in the data set with Liver microsomes [4] is given as 0.23 pmol/min; in the data set on Liver microsomes [5] it was 0.17 pmol/min.
With `COCC(COC)n1cc(Br)nc(Nc2c(C)cc(OCF)cc2C)c1=O`, in data set [3], the fraction unbound at 3 h is 0.03. The half-maximal inhibitory concentration (IC50) in [1] was determined as 4.3 nM. The Drug metabolism is 0.26 pmol/min in the data set on Liver microsomes [4] and 0.22 pmol/min in the data set on Liver microsomes [5]. In addition, in data set [2], the logD is 2.9.
As for `COCCN(CCO[11CH3])Cc1cc(C)nc2c(-c3ccc(Cl)cc3Cl)c(C)nn12` [[11C]DMP-696], the Ki in [10] was found to be 1.7 nM. Also, the remaining at 13 min in data set [11] amounted to 50%.
On the same counts, the results for `CCCN(CCC)c1cc(C)nc2c(-c3ccc(N(C)[11CH3])nc3)c(C)nn12` are 1.7 nM and 50%.
Turning to `COC[C@@H](C1CC1)n1cc(Cl)nc(Nc2cc(C)c(OCCF)cc2C)c1=O`, the Activity in [12] was 18%; in [13] it was 19%. This compound also registered an IC50 in data set [1] of 2.4 nM. Besides, the Drug metabolism with Liver microsomes [4] was 0.12 pmol/min; in the data set with Liver microsomes [5], 0.07 pmol/min. This compound returned a pH-dependent lipophilicity (logD) in data set [2] of 3.7.
Consider `COCCN(CCOC)c1nc(C)nc2c(-c3ccc([76Br])cc3Cl)c(C)nn12`, for which the inhibition constant Ki in [10] was determined as 2 nM. That is a single-digit nanomolar value.
Still for that read-out and setting: the same measure for `CCC(COC)n1nnc2c(Nc3ccc(O[11CH3])cc3C)nc(C)cc21` (centres undefined): 1.7 nM.
In the case of `COCC(COC)n1cc(Cl)nc(Nc2c(Cl)cc(OCCF)cc2Cl)c1=O`, the 50% inhibitory concentration (IC50) in data set [1] came to 210 nM. For the same compound, the Drug metabolism with Liver microsomes [4] is 0.12 pmol/min; with Liver microsomes [5], 0.07 pmol/min. Besides, the logD in [2] amounted to 3.1.
